Measured values taken from ChEMBL document CHEMBL1806401, “Highly improved metabolic stability and pharmacokinetics of indium-111-DOTA-gastrin conjugates for targeting of the gastrin receptor” (J Med Chem, 2011).
Peptide text beside a SMILES is read from it.

How the values were obtained:
[1] = target: T1, Gastrin/cholecystokinin type B receptor (Homo sapiens, UniProt P32239); experiment: Displacement of [125I]CCK from gastrin receptor isolated from human tumor tissues
T1 sequence (P32239 whole entry): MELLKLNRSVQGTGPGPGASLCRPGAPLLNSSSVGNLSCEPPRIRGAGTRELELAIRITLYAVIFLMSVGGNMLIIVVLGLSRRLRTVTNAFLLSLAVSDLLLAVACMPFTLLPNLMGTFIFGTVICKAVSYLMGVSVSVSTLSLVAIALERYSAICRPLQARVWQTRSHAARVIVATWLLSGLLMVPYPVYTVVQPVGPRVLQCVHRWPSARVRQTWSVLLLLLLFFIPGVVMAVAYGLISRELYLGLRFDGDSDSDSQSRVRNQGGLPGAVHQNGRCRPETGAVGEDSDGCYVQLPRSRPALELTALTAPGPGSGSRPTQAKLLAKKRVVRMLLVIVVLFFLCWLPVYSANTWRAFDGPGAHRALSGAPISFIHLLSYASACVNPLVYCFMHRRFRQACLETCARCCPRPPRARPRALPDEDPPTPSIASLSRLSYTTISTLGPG
Outline: (§1)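 Surgically resected human tumor tissues expressing CCK-1 or gastrin receptors; 125I-CCK incubation medium with increasing amounts of competitor added to generate competitive inhibition curves.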

[2] = target: T2, Cholecystokinin receptor type A (Homo sapiens, UniProt P32238); experiment: Displacement of [125I]CCK from CCK1 receptor isolated from human tumor tissues; outline: as §1
T2 sequence (P32238 whole entry): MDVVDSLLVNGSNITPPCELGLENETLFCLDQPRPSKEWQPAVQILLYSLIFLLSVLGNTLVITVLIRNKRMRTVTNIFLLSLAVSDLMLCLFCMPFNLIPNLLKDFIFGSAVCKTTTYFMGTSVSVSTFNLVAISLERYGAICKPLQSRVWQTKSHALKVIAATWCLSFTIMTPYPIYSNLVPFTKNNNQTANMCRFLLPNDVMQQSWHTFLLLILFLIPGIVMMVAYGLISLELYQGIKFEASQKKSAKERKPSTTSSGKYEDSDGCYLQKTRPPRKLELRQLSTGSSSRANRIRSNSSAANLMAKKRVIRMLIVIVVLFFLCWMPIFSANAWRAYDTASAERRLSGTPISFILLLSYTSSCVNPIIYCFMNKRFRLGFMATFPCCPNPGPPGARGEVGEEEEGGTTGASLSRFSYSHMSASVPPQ

[3] = target: T3, Gastrin/cholecystokinin type B receptor (Rattus norvegicus, UniProt P30553); experiment: Agonist activity at gastrin receptor in rat AR4-2J cells assessed as intracellular calcium mobilization by fluorescence assay; format: functional, cell-based
T3 sequence (P30553 whole entry): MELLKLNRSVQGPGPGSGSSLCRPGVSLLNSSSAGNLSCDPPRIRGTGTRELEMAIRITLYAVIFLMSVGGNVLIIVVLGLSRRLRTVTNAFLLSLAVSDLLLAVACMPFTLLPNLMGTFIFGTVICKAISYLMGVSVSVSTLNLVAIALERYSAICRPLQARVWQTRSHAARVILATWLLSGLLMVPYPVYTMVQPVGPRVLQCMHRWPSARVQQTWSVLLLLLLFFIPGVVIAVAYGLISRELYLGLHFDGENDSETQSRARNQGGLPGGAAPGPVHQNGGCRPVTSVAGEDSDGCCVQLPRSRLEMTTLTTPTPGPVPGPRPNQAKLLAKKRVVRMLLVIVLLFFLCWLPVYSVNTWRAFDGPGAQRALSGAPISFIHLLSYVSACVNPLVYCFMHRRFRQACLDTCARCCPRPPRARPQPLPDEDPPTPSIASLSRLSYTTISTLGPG
Outline: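 AR4-2J cells seeded 50 000/well, cultured 1 day at 37 C, 5% CO2, then loaded with Ca dye in HBSS/20 mM HEPES with 2.5 mM probenecid for 1 h at 37 C. Peptides added as 1:3 serial dilutions in HBSS/HEPES/0.1% BSA/0.05% pluronic acid, diluted 1:6 on addition. Fluorescence (ex 485/em 525 nm) read 4 min at room temperature; Fmax with ionomycin; EC50 from four-parameter fit.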

| SMILES | IC50 [1] [nM] | IC50 [2] [nM] | EC50 [3] [nM] |
| --- | --- | --- | --- |
| CSCC[C@H](NC(=O)[C@H](Cc1c[nH]c2ccccc12)NC(=O)CNC(=O)[C@H](Cc1ccc(O)cc1)NC(=O)[C@H](C)NC(=O)[C@H](CCC(=O)O)NC(=O)[C@H](CCC(=O)O)NC(=O)[C@H](CCC(=O)O)NC(=O)[C@H](CCC(=O)O)NC(=O)[C@H](CCC(=O)O)NC(=O)[C@H](CCC(=O)O)NC(=O)CN1CCN(CC(=O)O)CCN(CC(=O)O)CCN(CC(=O)O)CC1)C(=O)N[C@@H](CC(=O)O)C(=O)N[C@@H](Cc1ccccc1)C(N)=O | 0.7 | > 700 | – |
| CSCC[C@H](NC(=O)[C@H](Cc1c[nH]c2ccccc12)NC(=O)CNC(=O)[C@H](Cc1ccc(O)cc1)NC(=O)[C@H](C)NC(=O)[C@@H](CO)NC(=O)[C@@H](CO)NC(=O)CN1CCN(CC(=O)O)CCN(CC(=O)O)CCN(CC(=O)O)CC1)C(=O)N[C@@H](CC(=O)O)C(=O)N[C@@H](Cc1ccccc1)C(N)=O | 0.9 | > 700 | – |
| CSCC[C@H](NC(=O)[C@H](Cc1c[nH]c2ccccc12)NC(=O)CNC(=O)[C@H](Cc1ccc(O)cc1)NC(=O)[C@H](C)NC(=O)[C@@H](CCC(N)=O)NC(=O)[C@@H](CCC(N)=O)NC(=O)[C@@H](CCC(N)=O)NC(=O)CN1CCN(CC(=O)O)CCN(CC(=O)O)CCN(CC(=O)O)CC1)C(=O)N[C@@H](CC(=O)O)C(=O)N[C@@H](Cc1ccccc1)C(N)=O (HELM PEPTIDE1{[O=C(O)CN1CCN(CC(=O)O)CCN(CC(=O)[*:2])CCN(CC(=O)O)CC1].[dQ].[dQ].[dQ].A.Y.G.W.M.D.F.[am]}$$$$V2.0) | 3.6 | > 700 | 0.27 |
| CSCC[C@H](NC(=O)[C@H](Cc1c[nH]c2ccccc12)NC(=O)CNC(=O)[C@H](Cc1ccc(O)cc1)NC(=O)[C@H](C)NC(=O)[C@@H](CCC(N)=O)NC(=O)[C@@H](CCC(N)=O)NC(=O)[C@@H](CCC(N)=O)NC(=O)[C@@H](CCC(N)=O)NC(=O)[C@@H](CCC(N)=O)NC(=O)[C@@H](CCC(N)=O)NC(=O)CN1CCN(CC(=O)O)CCN(CC(=O)O)CCN(CC(=O)O)CC1)C(=O)N[C@@H](CC(=O)O)C(=O)N[C@@H](Cc1ccccc1)C(N)=O (HELM PEPTIDE1{[O=C(O)CN1CCN(CC(=O)O)CCN(CC(=O)[*:2])CCN(CC(=O)O)CC1].[dQ].[dQ].[dQ].[dQ].[dQ].[dQ].A.Y.G.W.M.D.F.[am]}$$$$V2.0) | 2.4 | > 700 | 0.41 |

Now from value to compound, other results behind:

| IC50 [1] [nM] | IC50 [2] [nM] | SMILES | EC50 [3] [nM] |
| --- | --- | --- | --- |
| 0.6 | > 700 | CSCC[C@H](NC(=O)[C@H](Cc1c[nH]c2ccccc12)NC(=O)CNC(=O)[C@H](Cc1ccc(O)cc1)NC(=O)[C@H](C)NC(=O)[C@@H](CO)NC(=O)[C@@H](CO)NC(=O)[C@@H](CO)NC(=O)CN1CCN(CC(=O)O)CCN(CC(=O)O)CCN(CC(=O)O)CC1)C(=O)N[C@@H](CC(=O)O)C(=O)N[C@@H](Cc1ccccc1)C(N)=O | – |
| 0.8 | > 700 | CSCC[C@H](NC(=O)[C@H](Cc1c[nH]c2ccccc12)NC(=O)CNC(=O)[C@H](Cc1ccc(O)cc1)NC(=O)[C@H](C)NC(=O)[C@@H](CCC(N)=O)NC(=O)[C@@H](CCC(N)=O)NC(=O)CN1CCN(CC(=O)O)CCN(CC(=O)O)CCN(CC(=O)O)CC1)C(=O)N[C@@H](CC(=O)O)C(=O)N[C@@H](Cc1ccccc1)C(N)=O | – |
| 1.6 | > 700 | CCCC[C@H](NC(=O)[C@H](Cc1c[nH]c2ccccc12)NC(=O)CNC(=O)[C@H](Cc1ccc(O)cc1)NC(=O)[C@H](C)NC(=O)[C@@H](CCC(N)=O)NC(=O)[C@@H](CCC(N)=O)NC(=O)[C@@H](CCC(N)=O)NC(=O)CN1CCN(CC(=O)O)CCN(CC(=O)O)CCN(CC(=O)O)CC1)C(=O)N[C@@H](CC(=O)O)C(=O)N[C@@H](Cc1ccccc1)C(N)=O | – |
| 2.4 | > 700 | CSCC[C@H](NC(=O)[C@H](Cc1c[nH]c2ccccc12)NC(=O)CNC(=O)[C@H](Cc1ccc(O)cc1)NC(=O)[C@H](C)NC(=O)[C@@H](CCC(N)=O)NC(=O)[C@@H](CCC(N)=O)NC(=O)[C@@H](CCC(N)=O)NC(=O)[C@@H](CCC(N)=O)NC(=O)CN1CCN(CC(=O)O)CCN(CC(=O)O)CCN(CC(=O)O)CC1)C(=O)N[C@@H](CC(=O)O)C(=O)N[C@@H](Cc1ccccc1)C(N)=O | – |
